{
  "source": "PubChem BioAssay AID743247",
  "about": "(Broad Institute, 2014)",
  "note": "Several values for one entry are separate records, joined by “and”; a condition that tells them apart may be missing. Equal entries are not always repeated. The campaign covered roughly 350,000 compounds. About 300 (0.086%) were called active.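 Rule for the calls: active = mean inhibition across replicates of 30% or more, regardless of how many single replicates reach that level; inconclusive = mean under 30% yet at least half of replicates reach 30%; inactive = the rest.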 The full list was thinned out, with actives kept by preference.",
  "data": [
    {"experiment": "blockers of fibronectin fibrillogenesis by fibroblasts – AH1F cells, Alexa488-fibronectin fluorescence, plate reader, primary screen (AID 743247);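 note: positive control wells lacked labelled fibronectin entirely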", "conditions": "Alexa488-fibronectin deposition fluorescence, overnight, at 12.6 µM, stronger effect = higher value", "procedure,_shortened": "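Material: AH1F fibroblasts assembling fluorescent fibronectin matrix; amount: 10000 AH1F cells/well; medium: DMEM, 2% serum; reagent: Alexa488-fibronectin, 24 nM final in well; dosing: single compound dose, delivered by pin transfer; incubation: 1 h adhesion, overnight exposure; detection: fluorescence after three HBSS washes, excitation 485 nm, emission 525 nm; measure: fibronectin deposition inhibition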", "values": [
      {"smiles": "Cc1cccc(NC(=O)c2nc(S(=O)(=O)Cc3ccccc3)ncc2Cl)c1", "inhibition": "20.9% (inactive)"},
      {"smiles": "C[C@@H]1CCCCO[C@H](CN(C)C(=O)c2ccccc2)[C@@H](C)CN([C@H](C)CO)C(=O)c2cc(NC(=O)c3ccccc3)ccc2O1", "inhibition": "7% (inactive)"},
      {"smiles": "N#Cc1ccc(-c2ccc(C3[C@@H]4CN(S(=O)(=O)c5cccc(Cl)c5)C[C@H]3N4)cc2)cc1", "note": "(stereo partly drawn)", "inhibition": "-6.82% (inactive)"},
      {"smiles": "COc1ccc(Nc2nc(N)nc(CSC(=S)N3CCC(C)CC3)n2)cc1", "inhibition": "4.46% (inactive)"},
      {"smiles": "C[C@@H]1CC=CC[C@@H](c2ccccc2)NC(=O)[C@H](C)N(C)C(=O)c2ccccc2O1", "note": "(mixture of isomers)", "inhibition": "-2.82% (inactive)"},
      {"smiles": "COCC(=O)Nc1ccc2c(c1)OC[C@H](C)N(C)C[C@H](C)[C@@H](OC)CN(C)C2=O", "inhibition": "-14.1% (inactive)"},
      {"smiles": "O=C(Cc1ccncc1)N1CC[C@@H]2[C@@H](CO)Nc3ccc(C4=CCCCC4)cc3[C@@H]21", "inhibition": "-5.08% (inactive)"},
      {"smiles": "O=C(NCc1ccc(F)cc1)[C@@H]1[C@@H](CO)[C@@H]2Cn3c(cccc3=O)[C@@H]2N1C(=O)c1cccnc1", "inhibition": "12.8% (inactive)"},
      {"smiles": "NC(c1ccccc1)c1csc(NC(=O)Nc2cccc(C(F)(F)F)c2)n1", "note": "(stereo not drawn)", "inhibition": "0.914% (inactive)"},
      {"smiles": "CC(C)NC(=O)Nc1ccc2c(c1)CC(=O)N(C)C[C@@H](C)[C@@H](CN(C)C(=O)OC(C)(C)C)O2", "inhibition": "-1.15% (inactive)"},
      {"smiles": "CC(=O)N1[C@H](CO)[C@@H](c2ccc(-c3ccc(F)cc3)cc2)[C@H]1CNC(=O)C1CC1", "inhibition": "-16% (inactive)"},
      {"smiles": "CN(C)CC(=O)N1CC2(C1)[C@H](c1ccccc1)[C@H](CO)N2C(=O)C1CC1", "inhibition": "-3.48% (inactive)"},
      {"smiles": "COc1ccc2c3c(n(C)c2c1)[C@H](CO)N(C)CC31CN(S(=O)(=O)c2cccc(C)c2)C1", "inhibition": "11.9% (inactive)"},
      {"smiles": "O=C(NC(=O)c1ccccc1)Nc1ccccc1O", "inhibition": "-0.509% (inactive)"},
      {"smiles": "C[C@H](CO)N1C[C@H](C)[C@@H](CN(C)Cc2ccc(Cl)c(Cl)c2)Oc2ccc(NC(=O)Cn3cnnn3)cc2CC1=O", "inhibition": "-6.99% (inactive)"},
      {"smiles": "O=C(C1CCOCC1)N1CC(=O)N2[C@H](CO)[C@@H](c3ccc(C#CC4CCCC4)cc3)[C@H]2C1", "inhibition": "-4.97% (inactive)"},
      {"smiles": "CC(C)NC(=O)N(C)C[C@H]1Oc2ccc(N)cc2C(=O)N(C)C[C@@H]1C", "inhibition": "0.428% (inactive)"},
      {"smiles": "CCC(=O)N(C)C[C@H]1Oc2ncc(-c3ccc(C#N)cc3)cc2C(=O)N([C@@H](C)CO)C[C@H]1C", "inhibition": "-1.88% (inactive)"},
      {"smiles": "O=C(C[C@@H]1CC[C@@H]2[C@H](COC[C@@H](O)CN2C(=O)c2ccccc2F)O1)N1CCOCC1", "inhibition": "-11.5% (inactive)"},
      {"smiles": "C[C@H](CO)N1C[C@H](C)[C@@H](CN(C)Cc2ccncc2)Oc2cc(Br)ccc2S1(=O)=O", "inhibition": "-7.26% (inactive)"},
      {"smiles": "C[C@H]1CN([C@@H](C)CO)C(=O)c2cccc(NC(=O)CCCCCC(=O)Nc3ccccc3N)c2O[C@@H]1CN(C)C(=O)NC1CCCCC1", "inhibition": "17% (inactive)"},
      {"smiles": "Cc1ccc(S(=O)(=O)Nc2ccc3c(c2)C(=O)N([C@@H](C)CO)C[C@@H](C)[C@@H](CN(C)Cc2ccc(C(F)(F)F)cc2)OCCCC[C@@H](C)O3)cc1", "inhibition": "7.11% (inactive)"},
      {"smiles": "Cc1cccc(S(=O)(=O)N2CC[C@@H]3[C@H]2c2cc(C#Cc4ccccc4F)ccc2N[C@@H]3CO)c1", "inhibition": "15.8% (inactive)"},
      {"smiles": "CCCC(=O)Nc1ccc2c(c1)OC[C@H](C)N(C(=O)CC)C[C@H](C)[C@@H](OC)CN(C)C2=O", "inhibition": "-4.46% (inactive)"},
      {"smiles": "CN1c2ccc(-c3cccc(C#N)c3)cc2[C@H]2[C@H](CCN2S(=O)(=O)c2cccc(F)c2)[C@@H]1CO", "inhibition": "13.8% (inactive)"},
      {"smiles": "CC(C)NC(=O)N[C@@H]1CC[C@H](CC(=O)NC2Cc3ccccc3C2)O[C@H]1CO", "inhibition": "10.9% (inactive)"},
      {"smiles": "C[C@@H]1CN([C@H](C)CO)C(=O)c2ccccc2-c2ccccc2CO[C@H]1CN(C)S(=O)(=O)c1ccsc1", "inhibition": "1.86% (inactive)"},
      {"smiles": "NC(=O)C1(Nc2ccccc2Cl)CCCC1", "inhibition": "-0.504% (inactive)"},
      {"smiles": "COc1ccc2c3c([nH]c2c1)[C@@H](CO)N(Cc1ccccc1)CC31CCN(Cc2cncnc2)CC1", "inhibition": "-11.5% (inactive)"},
      {"smiles": "C[C@H]1CN([C@@H](C)CO)C(=O)c2c(c3ccccc3n2C)-c2ccccc2CO[C@@H]1CN(C)CC1CCCCC1", "inhibition": "-4.72% (inactive)"},
      {"smiles": "CC(=O)Nc1ccc2c(c1)CC(=O)N(C)C[C@H](C)[C@H](CN(C)S(C)(=O)=O)O2", "inhibition": "-0.444% (inactive)"},
      {"smiles": "O=C(Nc1ccc(C(F)(F)F)cc1)N1[C@@H]2CNC[C@H]1C2c1ccc(-c2ccncc2)cc1", "note": "(stereo partly drawn)", "inhibition": "-4.68% (inactive) and -6.18% (inactive)"},
      {"smiles": "CC(C)NC(=O)Nc1cccc2c1O[C@@H](CN(C)C(=O)NC(C)C)[C@@H](C)CN(C)C2=O", "inhibition": "3.55% (inactive)"},
      {"smiles": "CC(C)NC(=O)N[C@H]1CC[C@H](CC(=O)NCCCN(C)C)O[C@H]1CO", "inhibition": "-22.3% (inactive)"},
      {"smiles": "COc1cccc(C(=O)Nc2ccc3c(c2)OC[C@H](C)NC[C@H](C)[C@H](OC)CN(C)C3=O)c1", "inhibition": "3.33% (inactive)"},
      {"smiles": "CCCNC(=O)C[C@H]1CC[C@@H]2[C@H](COc3ccc(NC(=O)c4ccc(OC)cc4)cc3C(=O)N2C)O1", "inhibition": "10.3% (inactive)"},
      {"smiles": "O=C(Nc1nc(-c2ccncc2)cs1)C1COc2ccccc2O1", "note": "(stereo not drawn)", "inhibition": "30.8% (active)"},
      {"smiles": "COc1ccc(-c2ccc3c(c2)O[C@@H](CN(C)CC2CCOCC2)[C@@H](C)CN([C@@H](C)CO)S3(=O)=O)cc1", "inhibition": "5.61% (inactive)"},
      {"smiles": "COc1ccc(S(=O)(=O)Nc2ccc3c(c2)C(=O)N(C)C[C@@H](OC)[C@H](C)CN(C(=O)NC(C)C)[C@H](C)CO3)cc1", "inhibition": "6.84% (inactive)"},
      {"smiles": "CC(=O)N1C[C@@H]2C(c3ccccc3)[C@@H](C1)N2C(=O)NC(C)C", "note": "(stereo partly drawn)", "inhibition": "-6.49% (inactive)"},
      {"smiles": "O=C1CCCCn2nncc2COC[C@@H](Cc2ccccc2)N1", "inhibition": "5.42% (inactive)"},
      {"smiles": "O=C1C[C@@H](c2ccccc2)C(=O)N[C@H](c2ccc(F)cc2)C/C=C\\CCN1", "inhibition": "-8.29% (inactive)"},
      {"smiles": "CNC[C@H]1Oc2ncccc2C(=O)N(C)C[C@@H]1C", "inhibition": "3.59% (inactive)"},
      {"smiles": "Cc1cccc(-n2ncc(Cl)c(Cl)c2=O)c1", "inhibition": "51.7% (active)"},
      {"smiles": "C[C@@H]1C(=O)N[C@H](c2ccc3c(c2)OCO3)CC=CC[C@H](C)Oc2ccccc2C(=O)N1C", "note": "(mixture of isomers)", "inhibition": "-8.64% (inactive)"},
      {"smiles": "C[C@@H]1CCCCO[C@H](CN(C)C)[C@H](C)CN([C@@H](C)CO)C(=O)c2cc(NS(=O)(=O)c3cn(C)cn3)ccc2O1", "inhibition": "-0.203% (inactive)"},
      {"smiles": "CC(C)NC(=O)N(C)C[C@H]1Oc2ccc(N)cc2CC(=O)N(C)C[C@H]1C", "inhibition": "3.3% (inactive)"},
      {"smiles": "C[C@@H]1CN([C@H](C)CO)S(=O)(=O)c2ccc(C#CC3CC3)cc2O[C@H]1CN(C)C(=O)C1CCCCC1", "inhibition": "-1.06% (inactive)"},
      {"smiles": "COCC(=O)N(C)C[C@H]1[C@@H](c2ccccc2)[C@H](CO)N1C(=O)Cc1ccncc1", "inhibition": "-3.58% (inactive)"},
      {"smiles": "O=C(C[C@H]1C[C@H]2c3cc(NC(=O)NC4CCCC4)ccc3O[C@H]2[C@@H](CO)O1)NCc1ccc(-c2ccccc2)cc1", "inhibition": "-25.6% (inactive)"},
      {"smiles": "COCC(=O)Nc1ccc2c(c1)OC[C@@H](C)N(Cc1ccccc1C(=O)O)C[C@@H](C)[C@H](OC)CN(C)C2=O", "inhibition": "-5.62% (inactive)"},
      {"smiles": "CCc1nc2c(OCCOc3ccccc3)cccn2c1N(C)C(=O)c1ccc(OC)cc1", "inhibition": "5.55% (inactive)"},
      {"smiles": "O=C(NC[C@@H]1[C@@H](c2ccccc2)[C@@H](CO)N1Cc1ccccn1)C1CCC1", "inhibition": "-14.4% (inactive)"}
    ]}
  ]
}
